Results gathered from unrelated publications.
Each line is one published result; the experiments were not run side by side.
Target: Casein kinase I isoform gamma-3 (CSNK1G3, Homo sapiens, UniProt Q9Y6M4)

SMILES | observed | action | method | tested at | measurement | value
CCCOc1ccc([C@@H]2[C@@H](C(=O)O)[C@H](c3ccc4c(c3)OCO4)CN2CC(=O)Nc2c(CC)cccc2CC)cc1 | cell-free assay |  | competition with immobilised ligand | 1 µM | remaining binding | 100%
Cn1c2c(c3ccc(Cl)c(Cl)c31)C(C#N)C1(CCNCC1)NC2=O (racemic) | thermal stability |  | DSF | 10 µM | ΔTm | 2.9 °C
CNC(=O)c1cc(Oc2ccc(NC(=O)Nc3ccc(Cl)c(C(F)(F)F)c3)cc2)ccn1 | enzyme activity | inhibitor |  | 0.3 µM | inhibition | -4%
C[C@@H]1CCN(C(=O)CC#N)C[C@@H]1N(C)c1ncnc2[nH]ccc12 | cell-free assay | inhibitor |  | 0.5 µM | remaining signal | 101%
Nc1ncnc2occ(-c3ccc(NC(=O)Nc4cc(C(F)(F)F)ccc4F)cc3)c12 | cell-free assay | inhibitor |  | 20 µM | remaining signal | 11%
CCCS(=O)(=O)Nc1ccc(F)c(C(=O)c2c[nH]c3ncc(-c4ccc(Cl)cc4)cc23)c1F | enzyme activity | inhibitor |  | 1 µM | inhibition | < 10%
CCOc1cc(-c2nncn2C)ccc1Nc1ncc2cc(C)nc(NCC(C)(C)C)c2n1 | enzyme activity | inhibitor | FRET | 1 µM | inhibition | < 15%
O=C1Nc2ccc(Cl)cc2C1=Cc1cc(Cl)c(O)c(Cl)c1 | cell-free assay |  |  | 0.5 µM | remaining signal | 93%
COc1cc2ncnc(Nc3ccc(Oc4ccccc4)c(C)c3C)c2cc1OC | enzyme activity | inhibitor |  | 1 µM | inhibition | 3%
CCN1CCC2(CC1)NC(=O)c1c(c3ccc(Cl)c(Cl)c3n1C)C2C#N (racemic) | thermal stability |  | DSF | 10 µM | ΔTm | 0.8 °C
CCS(=O)(=O)c1cc2cc(C[C@@](O)(CC(C)(C)c3ccc(F)cc3C(N)=O)C(F)(F)F)[nH]c2cn1 | cell-free assay |  | competition with immobilised ligand | 1 µM | remaining binding | 100%
Cn1c2c(Cl)c(Cl)ccc2c2cc(N)[nH]c(=O)c21 | thermal stability |  | DSF | 10 µM | ΔTm | 0.1 °C
COc1cc(Cl)c(C(=O)N[C@@H](CN[C@H]2CC[C@@H](N)CC2)Cc2ccc(C#N)cc2)cc1-c1ccc(CN[C@H](C)c2ccc(C)cc2)o1 | enzyme activity | inhibitor |  | 1 µM | remaining activity | 96%
C[C@@]1(Cc2ccc(C#N)cc2)C(=O)N(c2cc(Cl)cc(Cl)c2)c2ncc(C(=O)NC3(c4nc(C5CCC5)no4)CC3)n21 | cell-free assay |  | competition with immobilised ligand | 1 µM | remaining binding | 100%
Cc1cc(NC(=O)c2cccc3cc(-c4cccc5[nH]nc(N)c45)ccc23)ccc1F | enzyme activity | inhibitor |  | 0.1 µM | activity vs control | 107%
Cc1ccc(Nc2nccc(N(C)c3ccc4c(C)n(C)nc4c3)n2)cc1S(N)(=O)=O | enzyme activity | inhibitor |  | 0.3 µM | inhibition | -8%
CC(C)(O)[C@H]1CC[C@H](Nc2ccc3ncc(-c4cccc(C(F)(F)F)c4)n3n2)CC1 | enzyme activity | inhibitor |  | 1 µM | remaining activity | 90%
COc1cc2c(N3CCN(C(=O)Nc4ccc(OC(C)C)cc4)CC3)ncnc2cc1OCCCN1CCCCC1 | cell-free assay |  |  | 0.5 µM | remaining signal | 95%
O=C(Nc1cnn(-c2csc(C(=O)NC3COC3)c2)c1)Nc1c(F)cccc1Cl | enzyme activity | inhibitor |  | 5 µM | remaining activity | 92.6%
O=C(N[C@H]1CCCCC/C=C\C2C[C@@]2(C(=O)O)NC(=O)[C@@H]2C[C@@H](Oc3ccncc3)CN2C1=O)OC1CCCC1 (some centres unmarked) | binding |  | competition with immobilised ligand | 1 µM | remaining binding | 100%
Cn1c2c(c3ccc(Cl)c(Cl)c31)C(C#N)C1(CCN(C(=O)OC(C)(C)C)CC1)NC2=O (racemic) | thermal stability |  | DSF | 10 µM | ΔTm | -0.1 °C
C[C@@H](c1cccc(C#N)c1)n1cc(Cl)cc(C(N)=O)c1=N | cell-free assay |  | competition with immobilised ligand | 1 µM | remaining binding | 100%
F[C@@H]1CCN(c2nccc(-c3cnn4ncccc34)n2)C1 | binding |  |  | 1 µM | remaining binding | 86%
COc1ccc2c(O[C@@H]3C[C@H]4C(=O)N[C@]5(C(=O)O)CC5/C=C\CCCCC[C@H](NC(=O)OC5CCCC5)C(=O)N4C3)cc(-c3csc(NC(=O)C(C)C)n3)nc2c1C (some centres unmarked) | cell-free assay |  | competition with immobilised ligand | 1 µM | remaining binding | 100%
CC(C)(C)c1nc(-c2cccc(NS(=O)(=O)c3c(F)cccc3F)c2F)c(-c2ccnc(N)n2)s1 | enzyme activity | inhibitor | radiometric | 1 µM | remaining activity | 91%
CS(=O)(=O)c1cc(C2(NC(=O)c3cncc4c3cnn4-c3ccc(F)cc3)CC2)ccn1 | cell-free assay |  | competition with immobilised ligand | 1 µM | remaining binding | 100%
O=C1NC(=O)c2cc(Nc3ccc(F)cc3)c(Nc3ccc(F)cc3)cc21 | cell-free assay |  |  | 0.5 µM | remaining signal | 90.7%
CCC1(CC)NC(=O)c2c(c3ccc(Cl)c(Cl)c3n2C)C1C#N (centres unmarked) | thermal stability |  | DSF | 10 µM | ΔTm | 0 °C
NS(=O)(=O)c1cc(NC(=O)Cc2ccccc2)ccc1Oc1cccc(Cl)c1 | cell-free assay |  | competition with immobilised ligand | 1 µM | remaining binding | 74%
